# Test results as given in ChEMBL document CHEMBL4376860, “Discovery of Novel Dual Poly(ADP-ribose)polymerase and Phosphoinositide 3-Kinase Inhibitors as a Promising Strategy for Cancer Therapy” (J Med Chem, 2020).
# The source made the active and inactive calls. No cut-off for these calls is given here.
# Key:
# [1] = tested on: Mus musculus; assay: In vivo inhibition of PI3K in BALB/c mouse xenografted with human MDA-MB-468 cells assessed as reduction in AKT phosphorylation at S473 residue at 50 mg/kg, ip administered every 2 days for 34 days measured post-last dose by Western blot analysis; type: functional, organism-based
# [2] = tested on: Mus musculus; assay: In vivo inhibition of PI3K in BALB/c mouse xenografted with human MDA-MB-468 cells assessed as reduction in pS6 phosphorylation at S240 residue at 50 mg/kg, ip administered every 2 days for 34 days measured post-last dose by Western blot analysis; type: functional, organism-based
# [3] = molecular target: Poly [ADP-ribose] polymerase 1 (Homo sapiens, UniProt P09874); assay: Inhibition of recombinant human PARP1 using histone as substrate after 1 hr in presence of biotinylated NAD+ by ELISA
# Chain of Poly [ADP-ribose] polymerase 1 (P09874 whole entry, canonical isoform): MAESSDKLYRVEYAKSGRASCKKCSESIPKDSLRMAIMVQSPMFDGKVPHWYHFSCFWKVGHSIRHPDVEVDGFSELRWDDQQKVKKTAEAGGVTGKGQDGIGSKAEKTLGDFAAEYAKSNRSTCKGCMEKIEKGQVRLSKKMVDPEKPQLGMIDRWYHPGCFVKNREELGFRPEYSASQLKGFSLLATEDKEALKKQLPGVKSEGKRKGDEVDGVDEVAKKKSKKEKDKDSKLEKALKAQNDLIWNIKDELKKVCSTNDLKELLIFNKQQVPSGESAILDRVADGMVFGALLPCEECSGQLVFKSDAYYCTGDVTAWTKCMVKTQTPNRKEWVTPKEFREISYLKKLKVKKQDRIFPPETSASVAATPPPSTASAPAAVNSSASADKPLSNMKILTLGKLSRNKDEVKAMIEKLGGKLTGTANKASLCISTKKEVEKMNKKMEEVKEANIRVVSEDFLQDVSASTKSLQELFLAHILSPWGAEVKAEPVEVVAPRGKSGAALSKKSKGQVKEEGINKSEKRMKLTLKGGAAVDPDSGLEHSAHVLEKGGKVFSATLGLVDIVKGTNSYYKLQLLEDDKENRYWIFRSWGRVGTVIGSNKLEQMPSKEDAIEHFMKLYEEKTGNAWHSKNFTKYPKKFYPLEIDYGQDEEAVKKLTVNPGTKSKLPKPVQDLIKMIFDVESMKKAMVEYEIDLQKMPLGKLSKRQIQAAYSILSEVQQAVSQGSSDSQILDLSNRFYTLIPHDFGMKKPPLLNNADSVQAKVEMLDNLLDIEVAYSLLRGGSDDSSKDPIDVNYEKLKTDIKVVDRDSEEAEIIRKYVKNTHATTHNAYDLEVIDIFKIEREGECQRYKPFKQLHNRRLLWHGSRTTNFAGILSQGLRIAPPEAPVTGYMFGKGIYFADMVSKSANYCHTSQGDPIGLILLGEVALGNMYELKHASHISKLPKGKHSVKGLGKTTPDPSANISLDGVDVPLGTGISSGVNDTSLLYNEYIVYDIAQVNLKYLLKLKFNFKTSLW
# [4] = molecular target: Phosphatidylinositol 4,5-bisphosphate 3-kinase catalytic subunit delta isoform (Homo sapiens, UniProt O00329); assay: Inhibition of PI3Kdelta (unknown origin) using PIP2 as substrate measured after 2 hrs by ADP-glo plus luminescence assay
# Chain of Phosphatidylinositol 4,5-bisphosphate 3-kinase catalytic subunit delta isoform (O00329 whole entry, canonical isoform): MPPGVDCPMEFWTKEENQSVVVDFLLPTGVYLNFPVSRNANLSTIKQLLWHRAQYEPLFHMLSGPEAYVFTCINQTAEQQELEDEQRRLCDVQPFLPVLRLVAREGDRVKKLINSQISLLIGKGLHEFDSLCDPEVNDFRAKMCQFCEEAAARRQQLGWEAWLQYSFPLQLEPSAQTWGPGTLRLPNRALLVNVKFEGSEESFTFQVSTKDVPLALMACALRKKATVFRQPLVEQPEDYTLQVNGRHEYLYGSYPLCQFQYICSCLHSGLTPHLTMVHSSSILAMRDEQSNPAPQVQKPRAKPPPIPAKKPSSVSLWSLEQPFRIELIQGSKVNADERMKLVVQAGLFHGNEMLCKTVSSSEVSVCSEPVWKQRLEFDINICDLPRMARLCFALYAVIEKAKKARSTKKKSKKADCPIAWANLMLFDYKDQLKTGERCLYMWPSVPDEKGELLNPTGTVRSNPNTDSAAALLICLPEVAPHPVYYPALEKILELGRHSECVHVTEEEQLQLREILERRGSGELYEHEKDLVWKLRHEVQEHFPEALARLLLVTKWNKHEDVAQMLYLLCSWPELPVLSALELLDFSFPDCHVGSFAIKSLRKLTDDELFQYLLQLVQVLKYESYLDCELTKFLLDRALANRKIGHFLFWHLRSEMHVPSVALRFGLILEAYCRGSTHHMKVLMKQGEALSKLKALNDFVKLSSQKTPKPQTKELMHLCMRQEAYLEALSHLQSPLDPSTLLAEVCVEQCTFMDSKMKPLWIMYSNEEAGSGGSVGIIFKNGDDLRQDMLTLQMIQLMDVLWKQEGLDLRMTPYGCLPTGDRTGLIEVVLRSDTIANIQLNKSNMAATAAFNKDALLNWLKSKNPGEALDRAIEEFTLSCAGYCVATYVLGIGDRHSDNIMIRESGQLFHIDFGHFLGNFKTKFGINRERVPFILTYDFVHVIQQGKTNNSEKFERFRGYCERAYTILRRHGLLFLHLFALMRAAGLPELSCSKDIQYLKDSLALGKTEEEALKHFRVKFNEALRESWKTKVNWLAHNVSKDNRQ
# In short: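 ADP-Glo Plus luminescence assay in 50 µL of 10 mM Tris-HCl pH 7.5 with 25 µM ATP, 9.75 µM PIP2, 4 mM MgCl2, 50 mM NaCl, 0.05% Chaps, 1 mM DTT, 5% glycerol and 2% DMSO. Enzyme: PI3Kα and β at 60 ng/mL, δ at 45 ng/mL. Ten-point 3-fold dilutions from 1 µM. Incubation at room temperature for 1 h (α, β) or 2 h (δ). IC50 by nonlinear regression.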
# [5] = tested on: MDA-MB-468; assay: Antitumor activity against human MDA-MB-468 cells xenografted in BALB/c mouse assessed as tumor growth inhibition at 50 mg/kg, ip administered every 2 days for 34 days and measured at 2 days interval during compound dosing relative to control; type: functional; conditions: MDA-MB-468, ip, read-out: TGI
# [6] = tested on: Mus musculus; assay: In vivo activation of ETS1 in BALB/c mouse xenografted with human MDA-MB-468 cells assessed as increase in ETS1 phosphorylation at Thr38 residue at 50 mg/kg, ip administered every 2 days for 34 days measured post-last dose by Western blot analysis; type: functional, organism-based
# [7] = molecular target: Poly [ADP-ribose] polymerase 2 (Homo sapiens, UniProt Q9UGN5); assay: Inhibition of recombinant human PARP2 using histone as substrate after 1 hr in presence of biotinylated NAD+ by ELISA
# Chain of Poly [ADP-ribose] polymerase 2 (Q9UGN5 whole entry): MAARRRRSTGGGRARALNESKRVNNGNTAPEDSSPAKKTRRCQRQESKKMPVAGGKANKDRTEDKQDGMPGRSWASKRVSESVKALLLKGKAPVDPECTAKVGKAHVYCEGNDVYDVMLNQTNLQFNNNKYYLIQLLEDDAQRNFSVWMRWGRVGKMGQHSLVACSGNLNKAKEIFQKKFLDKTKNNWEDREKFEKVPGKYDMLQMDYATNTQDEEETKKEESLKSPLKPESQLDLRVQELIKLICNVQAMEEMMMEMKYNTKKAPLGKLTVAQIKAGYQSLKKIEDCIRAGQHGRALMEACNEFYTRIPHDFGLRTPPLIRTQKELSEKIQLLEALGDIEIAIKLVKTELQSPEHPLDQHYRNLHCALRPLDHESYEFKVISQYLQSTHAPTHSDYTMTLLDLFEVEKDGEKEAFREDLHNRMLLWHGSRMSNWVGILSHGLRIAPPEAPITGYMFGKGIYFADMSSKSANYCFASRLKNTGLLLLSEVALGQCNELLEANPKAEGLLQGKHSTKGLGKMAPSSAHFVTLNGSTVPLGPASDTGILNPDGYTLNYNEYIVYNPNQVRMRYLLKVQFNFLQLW
# [8] = tested on: Mus musculus; assay: In vivo activation of ERK in BALB/c mouse xenografted with human MDA-MB-468 cells assessed as increase in ERK autophosphorylation at T202 residue at 50 mg/kg, ip administered every 2 days for 34 days measured post-last dose by Western blot analysis; type: functional, organism-based
# [9] = tested on: MDA-MB-468; assay: Induction of apoptosis in human MDA-MB-468 cells xenografted in BALB/c mouse assessed as increase in cleaved PARP expression at 50 mg/kg, ip administered every 2 days for 34 days measured post last dose by Western blot analysis; type: functional, organism-based
# [10] = tested on: Mus musculus; assay: In vivo inhibition of PI3K in BALB/c mouse xenografted with human MDA-MB-468 cells assessed as reduction in BRCA1 expression at 50 mg/kg, ip administered every 2 days for 34 days measured post-last dose by Western blot analysis; type: functional, organism-based
# [11] = tested on: MDA-MB-468; assay: Induction of apoptosis in human MDA-MB-468 cells assessed as increase in cleaved PARP level at 1 uM […] by Western blot analysis; type: functional, cell-based
# [12] = molecular target: Phosphatidylinositol 4,5-bisphosphate 3-kinase catalytic subunit beta isoform (Homo sapiens, UniProt P42338); assay: Inhibition of PI3Kbeta (unknown origin) using PIP2 as substrate measured after 1 hr by ADP-glo plus luminescence assay
# Chain of Phosphatidylinositol 4,5-bisphosphate 3-kinase catalytic subunit beta isoform (P42338 whole entry, canonical isoform): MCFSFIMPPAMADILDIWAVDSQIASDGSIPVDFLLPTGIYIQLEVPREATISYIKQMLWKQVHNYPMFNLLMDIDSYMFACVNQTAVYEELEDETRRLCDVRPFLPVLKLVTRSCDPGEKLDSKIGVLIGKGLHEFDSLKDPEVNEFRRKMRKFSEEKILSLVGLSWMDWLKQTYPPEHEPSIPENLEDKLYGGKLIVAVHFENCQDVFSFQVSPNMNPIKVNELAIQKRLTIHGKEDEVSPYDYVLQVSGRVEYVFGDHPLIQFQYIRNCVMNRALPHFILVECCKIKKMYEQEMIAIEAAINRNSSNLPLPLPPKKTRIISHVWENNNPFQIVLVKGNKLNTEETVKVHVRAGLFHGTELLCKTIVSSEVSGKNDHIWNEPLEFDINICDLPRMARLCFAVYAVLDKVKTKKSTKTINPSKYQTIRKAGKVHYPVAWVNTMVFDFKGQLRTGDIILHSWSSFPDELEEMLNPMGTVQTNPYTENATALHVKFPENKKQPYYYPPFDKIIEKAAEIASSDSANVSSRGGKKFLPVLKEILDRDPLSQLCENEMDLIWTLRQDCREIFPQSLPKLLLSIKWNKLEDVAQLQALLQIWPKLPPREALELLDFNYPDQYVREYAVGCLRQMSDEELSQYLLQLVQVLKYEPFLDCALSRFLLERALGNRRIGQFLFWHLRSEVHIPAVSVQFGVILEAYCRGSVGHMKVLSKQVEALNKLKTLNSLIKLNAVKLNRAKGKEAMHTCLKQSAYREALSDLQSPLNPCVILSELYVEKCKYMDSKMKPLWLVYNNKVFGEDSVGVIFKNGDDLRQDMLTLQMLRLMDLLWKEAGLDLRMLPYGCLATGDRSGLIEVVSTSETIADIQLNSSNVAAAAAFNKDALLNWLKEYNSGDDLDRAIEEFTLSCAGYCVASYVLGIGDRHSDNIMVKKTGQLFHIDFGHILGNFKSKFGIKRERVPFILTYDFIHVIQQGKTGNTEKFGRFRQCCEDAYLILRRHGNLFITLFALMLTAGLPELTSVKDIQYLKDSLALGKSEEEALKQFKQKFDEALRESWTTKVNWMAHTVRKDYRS
# [13] = Toxicity in BALB/c mouse xenografted with human MDA-MB-468 cells assessed as mortality at 27.5 mg/kg, ip administered every 2 days for 34 days; type: organism-based; conditions: in vivo
# In short: (§1)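 Nude mice bearing subcutaneous right-flank MDA-MB-468 tumours (2 × 10^6 exponential-phase cells implanted). Randomised at about 100 mm³ tumour volume; 6 mice per group. Dosed ip every 2 days for 34 days. Vehicle controls received PBS with 5% DMSO. Body weight and tumour size recorded every 2 days; tumour volume calculated as ab²/2 from caliper diameters.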
# [14] = tested on: MDA-MB-468; assay: Antitumor activity against human MDA-MB-468 cells xenografted in BALB/c mouse assessed as tumor growth inhibition at 27.5 mg/kg, ip administered every 2 days for 34 days and measured at 2 days interval during compound dosing in presence of PARP inhibitor olaparib relative to control; type: functional; conditions: MDA-MB-468, ip, read-out: TGI
# [15] = tested on: MDA-MB-468; assay: Induction of apoptosis in human MDA-MB-468 cells assessed as viable cells at 1 uM measured after 72 hrs in presence of PARP inhibitor olaparib by Annexin V-FITC/propidium iodide staining based flow cytometry (reference value: 95.2%); type: functional; conditions: MDA-MB-468, 72 h, read-out: Activity
# [16] = tested on: Jurkat; assay: cells; conditions: Homo sapiens, 168 h, read-out: pIC50 (converted)
# [17] = tested on: HCC1937; assay: cells; conditions: Homo sapiens, HCC1937, 168 h, read-out: pIC50 (converted)
# [18] = tested on: A549; assay: cells; conditions: Homo sapiens, A549, 168 h, read-out: pIC50 (converted)
# [19] = tested on: MDA-MB-468; assay: Induction of apoptosis in human MDA-MB-468 cells assessed as late apoptotic cells at 1 uM measured after 72 hrs in presence of PARP inhibitor olaparib by Annexin V-FITC/propidium iodide staining based flow cytometry (reference value: 0.78%); type: functional
# [20] = tested on: MDA-MB-468; assay: Induction of DNA damage in human MDA-MB-468 cells at 1 uM measured after 72 hrs in presence of PARP inhibitor olaparib by comet assay; type: functional, cell-based
# In short: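 MDA-MB-468 cells treated for 72 h, harvested and run in a neutral comet assay. Ethidium bromide staining after electrophoresis. About 200 cell images per group analysed with CASP. DNA damage scored as tail intensity (percentage DNA in tail) and olive tail moment. Mean ± SD of three independent experiments.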
# [21] = tested on: MDA-MB-468; assay: Induction of apoptosis in human MDA-MB-468 cells assessed as necrotic cells at 1 uM measured after 72 hrs in presence of PARP inhibitor olaparib by Annexin V-FITC/propidium iodide staining based flow cytometry (reference value: 0.13%); type: functional
# [22] = tested on: MDA-MB-468; assay: Inhibition of PI3K in human MDA-MB-468 cells assessed as reduction in BRCA2 mRNA level at 1 uM in presence of PARP inhibitor olaparib by Trizol reagent-based RT-PCR analysis; type: cell-based
# In short: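 Total RNA from treated MDA-MB-468 cells extracted with TRIzol. BRCA1 or BRCA2 mRNA quantified by real-time PCR with GAPDH as internal control. Results given as fold change relative to the internal control. Mean ± SD of three independent experiments.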
# [23] = Toxicity in BALB/c mouse xenografted with human MDA-MB-468 cells assessed as mortality at 50 mg/kg, ip administered every 2 days for 34 days in presence of PARP inhibitor olaparib; type: organism-based; conditions: in vivo; in short: as §1
smiles,measurement,setting,value
Nc1cc(C(F)(F)F)c(-c2nc3c(c(N4CCOCC4)n2)CCN(C(=O)c2cc(Cc4n[nH]c(=O)c5ccccc45)ccc2F)C3)cn1,inhibition,[1],Active
same,inhibition,[2],Active
same,IC50,[3],6.03 nM
same,IC50,[4],7.41 nM
same,inhibition in vivo at 50 mg/kg,[5],73.4%
same,Activity,[6],Active
same,IC50,[7],3.63 nM
same,Activity,[8],Active
same,Activity,[9],Active
same,inhibition,[10],Active
same,Activity,[11],Active
same,IC50,[12],288 nM
Nc1cc(C(F)(F)F)c(-c2cc(N3CCOCC3)nc(N3CCOCC3)n2)cn1 [BUPARLISIB],Activity,[13],Non-Toxic
same,inhibition in vivo at 27.5 mg/kg,[14],48.4%
same,viability at 1 µM,[15],81.5%
same,IC50,[16],1290 nM
same,IC50,[17],1700 nM
same,IC50,[18],646 nM
same,Activity,[19],7.84%
same,Activity,[20],Active
same,Activity,[21],1.48%
same,inhibition,[22],Active
same,Activity,[23],Non-Toxic
